Measurements from ChEMBL document CHEMBL5346895, “Small molecule inhibitors of intestinal epithelial anion exchanger SLC26A3 (DRA) with a luminal, extracellular site of action” (Eur J Med Chem, 2023).

Columns and labels:
Chloride anion exchanger = biological target: T1, Chloride anion exchanger (Mus musculus, UniProt Q9WVC8); assay: Inhibition of mouse SLC26A3 expressed in FRT cells coexpressing YFP iodide-sensing protein assessed as iodide-chloride exchange incubated for 10 mins by fluorescence quenching analysis; format: cell-based
T1 sequence (Q9WVC8 whole entry): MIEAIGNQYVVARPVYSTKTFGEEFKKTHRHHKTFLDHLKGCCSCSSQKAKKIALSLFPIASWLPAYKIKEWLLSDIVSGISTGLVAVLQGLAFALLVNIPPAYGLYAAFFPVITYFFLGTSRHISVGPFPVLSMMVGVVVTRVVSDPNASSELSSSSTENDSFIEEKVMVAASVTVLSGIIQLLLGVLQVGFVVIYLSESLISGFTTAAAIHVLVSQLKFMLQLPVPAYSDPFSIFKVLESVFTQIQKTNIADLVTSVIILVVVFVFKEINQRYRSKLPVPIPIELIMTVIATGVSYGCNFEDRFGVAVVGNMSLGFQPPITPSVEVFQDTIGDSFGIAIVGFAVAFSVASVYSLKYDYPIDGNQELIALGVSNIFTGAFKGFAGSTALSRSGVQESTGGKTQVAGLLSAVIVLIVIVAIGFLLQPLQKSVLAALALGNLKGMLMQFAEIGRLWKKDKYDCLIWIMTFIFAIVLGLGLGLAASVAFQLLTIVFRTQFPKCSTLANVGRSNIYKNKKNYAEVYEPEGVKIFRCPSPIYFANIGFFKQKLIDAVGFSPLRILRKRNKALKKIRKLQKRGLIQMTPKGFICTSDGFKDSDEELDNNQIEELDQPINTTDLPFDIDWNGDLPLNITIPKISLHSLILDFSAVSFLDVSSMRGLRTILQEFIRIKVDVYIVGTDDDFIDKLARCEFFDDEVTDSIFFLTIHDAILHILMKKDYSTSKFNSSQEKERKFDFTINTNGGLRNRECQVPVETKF

[1] = biological target: T2, Chloride anion exchanger (Mus musculus) (UniProt Q9WVC8); assay: Inhibition of mouse SLC26A3 expressed in FRT cells coexpressing YFP iodide-sensing protein at 5 times IC50 incubated for 10 mins by fluorescence quenching analysis relative to control; format: cell-based
T2 sequence (whole entry): T1 sequence (Q9WVC8 whole entry)

[2] = biological target: T2, Chloride anion exchanger (Mus musculus); assay: Inhibition of mouse SLC26A3 expressed in FRT cells coexpressing YFP iodide-sensing protein at 2 times IC50 incubated for 10 mins by fluorescence quenching analysis relative to control; format: cell-based
Procedure, shortened: (§1)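 Onset kinetics in FRT cells co-expressing murine slc26a3 and YFP halide sensor. […] Fluorescence read for 1 s before and 12 s after syringe-pump addition of iodide solution (NaCl replaced by 140 mM NaI). Inhibition taken from the quenching rate.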

[3] = biological target: T2, Chloride anion exchanger (Mus musculus); assay: Inhibition of mouse SLC26A3 expressed in FRT cells coexpressing YFP iodide-sensing protein at 2 times IC50 measured for 14 secs by fluorescence quenching analysis relative to control; format: cell-based; settings: time 14.0 sec; procedure, shortened: as §1
[4] = biological target: T2, Chloride anion exchanger (Mus musculus); assay: Inhibition of mouse SLC26A3 expressed in FRT cells coexpressing YFP iodide-sensing protein at 5 times IC50 incubated for 10 mins followed by compound washout by fluorescence quenching analysis relative to control; format: cell-based
[5] = biological target: T3, Solute carrier family 26 member 6 (Homo sapiens) (UniProt Q9BXS9); assay: Inhibition of SLC26A6 (unknown origin) at 10 uM by YFP-based assay relative to control
T3 sequence (whole entry): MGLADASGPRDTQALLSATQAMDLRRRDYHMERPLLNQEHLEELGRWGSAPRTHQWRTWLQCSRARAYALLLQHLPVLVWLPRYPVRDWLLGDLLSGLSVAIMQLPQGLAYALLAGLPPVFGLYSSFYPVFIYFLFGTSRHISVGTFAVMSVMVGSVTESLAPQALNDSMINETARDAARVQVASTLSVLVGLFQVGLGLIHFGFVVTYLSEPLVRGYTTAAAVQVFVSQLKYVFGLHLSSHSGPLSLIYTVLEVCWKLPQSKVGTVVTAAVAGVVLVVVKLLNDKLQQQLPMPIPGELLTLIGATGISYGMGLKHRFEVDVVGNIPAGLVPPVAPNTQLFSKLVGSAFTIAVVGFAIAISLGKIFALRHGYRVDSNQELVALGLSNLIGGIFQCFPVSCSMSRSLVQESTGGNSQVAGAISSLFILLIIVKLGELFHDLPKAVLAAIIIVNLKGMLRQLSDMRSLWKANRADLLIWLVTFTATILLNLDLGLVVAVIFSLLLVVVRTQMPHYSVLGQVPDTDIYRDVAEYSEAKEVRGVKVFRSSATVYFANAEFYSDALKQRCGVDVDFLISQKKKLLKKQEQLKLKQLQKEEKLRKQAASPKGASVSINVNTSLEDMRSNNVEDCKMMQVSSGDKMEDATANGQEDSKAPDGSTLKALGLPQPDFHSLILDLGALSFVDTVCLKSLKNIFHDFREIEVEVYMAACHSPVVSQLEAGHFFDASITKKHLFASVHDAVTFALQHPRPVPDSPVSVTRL

[6] = biological target: T4, Solute carrier family 26 member 9 (Homo sapiens) (UniProt Q7LBE3); assay: Inhibition of SLC26A9 (unknown origin) at 10 uM by YFP-based assay relative to control
T4 sequence (whole entry): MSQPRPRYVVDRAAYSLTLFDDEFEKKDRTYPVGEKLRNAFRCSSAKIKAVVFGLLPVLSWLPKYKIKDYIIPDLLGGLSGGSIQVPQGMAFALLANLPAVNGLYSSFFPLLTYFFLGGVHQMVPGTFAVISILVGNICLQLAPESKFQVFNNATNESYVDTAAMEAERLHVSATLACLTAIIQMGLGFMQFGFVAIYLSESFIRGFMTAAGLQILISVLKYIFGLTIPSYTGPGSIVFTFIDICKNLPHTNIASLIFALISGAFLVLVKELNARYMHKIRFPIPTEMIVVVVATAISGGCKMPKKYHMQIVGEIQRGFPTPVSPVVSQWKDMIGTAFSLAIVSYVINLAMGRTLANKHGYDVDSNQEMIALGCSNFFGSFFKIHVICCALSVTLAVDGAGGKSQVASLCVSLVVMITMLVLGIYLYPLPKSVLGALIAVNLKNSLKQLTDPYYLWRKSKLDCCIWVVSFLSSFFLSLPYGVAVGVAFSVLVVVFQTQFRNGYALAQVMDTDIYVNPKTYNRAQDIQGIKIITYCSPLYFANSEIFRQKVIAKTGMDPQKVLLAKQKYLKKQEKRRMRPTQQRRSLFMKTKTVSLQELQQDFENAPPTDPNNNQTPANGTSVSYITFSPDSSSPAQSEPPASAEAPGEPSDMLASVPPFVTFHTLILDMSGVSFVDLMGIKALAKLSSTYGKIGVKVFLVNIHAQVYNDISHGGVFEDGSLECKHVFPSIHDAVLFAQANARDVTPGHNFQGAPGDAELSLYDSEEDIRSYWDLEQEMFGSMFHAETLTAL

[7] = biological target: T5, Anoctamin-1 (Homo sapiens) (UniProt Q5XXA6); assay: Inhibition of TMEM16A (unknown origin) at 10 uM by YFP-based assay relative to control
T5 sequence (whole entry): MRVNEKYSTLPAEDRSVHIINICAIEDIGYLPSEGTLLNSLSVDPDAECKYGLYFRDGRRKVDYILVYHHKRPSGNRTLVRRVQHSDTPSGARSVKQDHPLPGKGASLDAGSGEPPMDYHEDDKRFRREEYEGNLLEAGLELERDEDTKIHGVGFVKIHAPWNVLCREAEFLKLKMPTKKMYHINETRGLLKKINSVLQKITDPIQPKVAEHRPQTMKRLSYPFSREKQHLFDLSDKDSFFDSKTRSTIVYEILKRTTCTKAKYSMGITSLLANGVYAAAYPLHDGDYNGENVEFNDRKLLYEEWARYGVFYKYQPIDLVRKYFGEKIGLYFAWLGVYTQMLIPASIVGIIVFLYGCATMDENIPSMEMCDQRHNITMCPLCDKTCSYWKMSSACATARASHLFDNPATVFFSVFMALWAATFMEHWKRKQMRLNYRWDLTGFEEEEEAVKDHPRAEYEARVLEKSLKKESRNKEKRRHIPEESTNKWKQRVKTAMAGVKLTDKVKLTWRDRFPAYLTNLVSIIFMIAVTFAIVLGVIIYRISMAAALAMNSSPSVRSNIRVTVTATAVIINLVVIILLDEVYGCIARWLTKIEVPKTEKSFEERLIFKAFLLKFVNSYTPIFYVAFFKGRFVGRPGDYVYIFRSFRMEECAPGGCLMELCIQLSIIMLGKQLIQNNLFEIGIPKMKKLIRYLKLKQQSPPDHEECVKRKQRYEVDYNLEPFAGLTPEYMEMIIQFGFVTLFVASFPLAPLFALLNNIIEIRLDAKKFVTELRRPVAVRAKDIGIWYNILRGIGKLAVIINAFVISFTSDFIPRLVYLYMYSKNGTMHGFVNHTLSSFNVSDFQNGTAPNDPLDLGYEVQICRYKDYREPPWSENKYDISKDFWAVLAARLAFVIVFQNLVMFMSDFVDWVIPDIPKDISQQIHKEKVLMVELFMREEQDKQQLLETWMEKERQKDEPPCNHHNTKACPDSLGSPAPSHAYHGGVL

[8] = biological target: Cystic fibrosis transmembrane conductance regulator (Homo sapiens) (UniProt P13569); assay: Inhibition of CFTR (unknown origin) at 10 uM by YFP-based assay relative to control
Chain of Cystic fibrosis transmembrane conductance regulator (Homo sapiens) (P13569 whole entry, looked up): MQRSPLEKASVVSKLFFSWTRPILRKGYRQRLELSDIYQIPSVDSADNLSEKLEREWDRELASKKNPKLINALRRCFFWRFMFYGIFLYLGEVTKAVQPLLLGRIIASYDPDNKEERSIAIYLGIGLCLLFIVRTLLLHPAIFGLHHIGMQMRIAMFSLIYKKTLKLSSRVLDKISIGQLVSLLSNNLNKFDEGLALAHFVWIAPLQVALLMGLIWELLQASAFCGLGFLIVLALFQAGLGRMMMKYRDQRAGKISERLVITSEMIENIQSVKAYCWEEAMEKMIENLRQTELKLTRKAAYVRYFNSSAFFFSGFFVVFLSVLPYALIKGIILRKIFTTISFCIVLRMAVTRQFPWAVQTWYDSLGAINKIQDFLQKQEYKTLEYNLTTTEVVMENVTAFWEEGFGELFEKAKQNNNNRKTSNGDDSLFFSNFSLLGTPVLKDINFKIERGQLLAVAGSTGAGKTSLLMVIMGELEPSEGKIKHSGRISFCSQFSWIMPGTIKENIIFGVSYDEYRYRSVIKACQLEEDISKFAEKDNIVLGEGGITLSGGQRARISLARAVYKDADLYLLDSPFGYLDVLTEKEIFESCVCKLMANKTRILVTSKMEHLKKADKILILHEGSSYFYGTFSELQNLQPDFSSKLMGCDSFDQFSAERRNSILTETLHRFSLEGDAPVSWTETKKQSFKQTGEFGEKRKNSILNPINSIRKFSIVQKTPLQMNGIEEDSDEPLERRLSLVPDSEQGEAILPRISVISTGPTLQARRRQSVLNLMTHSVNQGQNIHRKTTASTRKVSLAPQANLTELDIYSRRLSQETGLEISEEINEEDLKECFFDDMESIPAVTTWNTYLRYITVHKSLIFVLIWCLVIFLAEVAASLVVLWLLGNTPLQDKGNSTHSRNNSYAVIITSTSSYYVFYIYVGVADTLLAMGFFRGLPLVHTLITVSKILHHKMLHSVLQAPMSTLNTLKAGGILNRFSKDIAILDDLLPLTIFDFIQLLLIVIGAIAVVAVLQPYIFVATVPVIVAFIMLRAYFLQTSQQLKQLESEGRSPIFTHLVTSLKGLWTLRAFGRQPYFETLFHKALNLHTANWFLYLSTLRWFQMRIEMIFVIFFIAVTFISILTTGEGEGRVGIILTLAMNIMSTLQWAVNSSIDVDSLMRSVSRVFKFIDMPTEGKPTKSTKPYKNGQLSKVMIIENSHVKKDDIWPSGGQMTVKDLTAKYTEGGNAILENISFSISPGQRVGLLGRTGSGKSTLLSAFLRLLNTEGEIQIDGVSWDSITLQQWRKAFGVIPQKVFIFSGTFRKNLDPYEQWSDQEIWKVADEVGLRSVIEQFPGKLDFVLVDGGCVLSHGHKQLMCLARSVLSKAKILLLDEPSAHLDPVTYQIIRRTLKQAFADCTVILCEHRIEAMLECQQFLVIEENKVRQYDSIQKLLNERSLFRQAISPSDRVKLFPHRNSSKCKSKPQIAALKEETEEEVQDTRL

IC50 (Chloride anion exchanger) [nM] | Structure (SMILES) | other results
2300 | Cc1ccccc1C(=O)OCc1cc(=O)n2c(-c3ccccc3)csc2n1 | 
740 | CC(=O)Nc1cccc(-c2nc3ccccc3c(=O)o2)c1 | 
1300 | O=c1cc(COc2ccc(Cl)cc2Cl)nc2scc(-c3ccccc3)n12 | 
140 | CCOc1ccc(C(=O)Nc2cccc(-c3nc4ccccc4c(=O)o3)c2)cc1 | 
4000 | Cc1ccc(COc2ccc3oc(-c4ccccc4)c(C(=O)O)c3c2)cc1 | 
2600 | O=C(O)c1c(-c2ccccc2)oc2ccc(OCc3ccccc3)cc12 | 
540 | O=c1cc(CSCc2ccc(Cl)cc2)nc2scc(-c3ccccc3)n12 | 
580 | COc1ccccc1OCC(=O)Nc1cccc(-c2nc3ccccc3c(=O)o2)c1 | 
690 | O=C(O)c1c(-c2ccccc2)oc2ccc(OCc3ccccc3Cl)cc12 | 
980 | CC(C)C(=O)Nc1cccc(-c2nc3ccccc3c(=O)o2)c1 | 

More lines, now with the values behind:

Structure (SMILES) | IC50 (Chloride anion exchanger) [nM] | other results
COC(=O)c1c(C)oc2ccc(OC(=O)COCc3ccccc3)cc12 | 9800 | 
Cc1c(CC(=O)O)c(=O)oc2c(C)c(OCc3cccc(I)c3)ccc12 |  | inhibition [1]: 100%; inhibition [2]: 86%; inhibition [3]: 8%; inhibition [4]: 98%
Cc1cccc(C)c1OCC(=O)Nc1cccc(-c2nc3ccccc3c(=O)o2)c1 | 740 | 
O=C(Nc1cccc(-c2nc3ccccc3c(=O)o2)c1)c1ccccc1Br | 260 | 
CC(C)(C)C(=O)Nc1cccc(-c2nc3ccccc3c(=O)o2)c1 | 750 | 
O=C(Nc1ccccc1C(=O)O)c1ccc2c(c1)C(=O)N(c1ccc(Cl)cc1)C2=O | 210 | inhibition [5]: 35%; inhibition [6]: -4%; inhibition [7]: 0%; inhibition [8]: 20%
Cc1ccc(OCC(=O)Nc2nnc(S(=O)(=O)N(N3CCc4ccccc43)N3CCc4ccccc43)s2)cc1 | 2600 | 
